These results are taken from ChEMBL document CHEMBL4513216, “Probing the Open Global Health Chemical Diversity Library for Multistage-Active Starting Points for Next-Generation Antimalarials” (ACS Infect Dis, 2020).

Molecules are shown by their SMILES.

A short description of the data set: Toxicity liver stage against HepG2, at 10uM. It is filed as cell-based. More on the design: test concentration 10 uM, cell line HepG2-A16-CD81EGFP. The settings on record: human, HepG2-A16-CD81EGFP cells; read-out: INHIBITION
The method in brief:
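Uninfected HepG2-A16-CD81EGFP cells, 3 × 10^3 per well, 1536-well, plated on prespotted compound at 10 μM final, parasite-free screening media added to match infected plates; puromycin 10 μM positive, DMSO 0.5% negative; run in parallel with 48 h PbLuc assay at 37 °C, 5% CO2; viability by CellTiter-Glo luminescence, normalized to controls.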
Turning to `Cc1cc(C)n(CC(C)Nc2ncnc3c2CCNC3)n1` (stereo unspecified), the cytotoxicity at 10 µM came out at 3.37%.

Regarding `CCc1ncc2c(n1)CN(Cc1nc(-c3cccs3)no1)CC2`, the cytotoxicity at 10 µM was -7.82%.

`Cc1cnn(CC2CCCN2C(=O)c2ccc(-n3cccn3)nc2)c1` (stereo unspecified): the cytotoxicity at 10 µM is -15.7%.

For `CN(CCNC(=O)NCc1ccsc1)C1CCCC1`, the cytotoxicity at 10 µM was -12.4%.

As for `CC(=O)N1CCC(Cc2cnc(-c3c(C)n[nH]c3C)cn2)CC1`, the cytotoxicity at 10 µM is -21.7%.

As for `COCCn1ccc2c(NC(=O)c3n[nH]c4c3CCC4)cccc21`, the cytotoxicity at 10 µM is -1.6%.

For the molecule `Cn1nc(CNC(=O)c2nc3ccccc3s2)c2c1CCOC2`, the cytotoxicity at 10 µM is -3.16%.

`COCCN(c1cc(C)nc2nc(C(F)(F)F)nn12)C1CCCC1`: the cytotoxicity at 10 µM is -0.0692%.

Regarding `CC(NC(=O)c1ccc2c(c1)COC2)c1cccc(N2CCOC2=O)c1` (stereo unspecified), the cytotoxicity at 10 µM worked out at 14.9%.

`CN1CC2(CCN(Cc3cccnc3)CC2)c2cccc(F)c21`: the cytotoxicity at 10 µM was determined as 10.7%.

For the molecule `O=C(NC1(C(=O)NC2CCCC2)CCCC1)c1ccc2[nH]ncc2c1`, the cytotoxicity at 10 µM is 4.73%.

For `O=C(Cc1ccsc1)N1C[C@H]2CCC[C@@]2(COCc2ccccn2)C1`, the cytotoxicity at 10 µM was -102%.

With `CCNC(c1ccc(C(C)C)cc1)c1cccnc1` (stereo unspecified), the cytotoxicity at 10 µM is -1.66%.

For `CN(Cc1ncc[nH]1)CC(c1cccs1)N1CCOCC1` (stereo unspecified), the cytotoxicity at 10 µM is -4.22%.

In the case of `Cc1ccc2cnn(CCC(=O)Nc3c(C)nn(C)c3C)c2c1`, the cytotoxicity at 10 µM was -13.4%.

Consider `CN1C(=O)CCCC12CCCN(Cc1nccs1)C2` (stereo unspecified), for which the cytotoxicity at 10 µM came to 11.4%.

Turning to `Cn1cccc(NC(=O)NCCc2cccc(O)c2)c1=O`, the cytotoxicity at 10 µM was -43.6%.

For the molecule `CN(C(=O)c1ccncc1Cl)c1ccccc1S(C)(=O)=O`, the cytotoxicity at 10 µM is 17.6%.

For `COC(=O)CNc1ccc(-c2nc(Cc3ccc(OC)cc3)no2)cn1`, the cytotoxicity at 10 µM was determined as 1.06%.

In the case of `NC(=O)CC1CCN(c2ncnc3cccc(F)c23)CC1`, the cytotoxicity at 10 µM was found to be 3.39%.

`CCC(C(=O)NCc1ccncc1)N(c1ccccc1)S(C)(=O)=O` (stereo unspecified): the cytotoxicity at 10 µM is -1.17%.

For the molecule `O=C(C[S+]([O-])Cc1cccc(C(F)(F)F)c1)NC1CCCC1` (stereo unspecified), the cytotoxicity at 10 µM was found to be 7.72%.

With `Cc1cc(CNC(C)Cn2cncn2)ccc1Br` (stereo unspecified), the cytotoxicity at 10 µM was 2.33%.

Turning to `CCOc1ccc(CCC(=O)N2CC[C@H]3C(=O)NCCO[C@H]3C2)cc1`, the cytotoxicity at 10 µM is 12.1%.

Consider `CC1CN(CC(=O)Nc2nncs2)CCN1Cc1nccn1C` (stereo unspecified), for which the cytotoxicity at 10 µM is -11.2%.

Regarding `Cc1cc(C2CCCN(CCc3ccc4c(c3)CCO4)C2)n[nH]1` (stereo unspecified), the cytotoxicity at 10 µM is -7.66%.

As to `Cc1ccc(CN(C(=O)NCc2nnc3n2CCCCC3)C2CC2)o1`, the cytotoxicity at 10 µM is 9.35%.

With `COc1ncccc1C(=O)N1CC(c2nc(-c3ccco3)no2)C1`, the cytotoxicity at 10 µM worked out at 4.91%.

In the case of `CC(C(=O)Nc1ncccn1)N1CCCN(c2nccs2)CC1` (stereo unspecified), the cytotoxicity at 10 µM was -2.55%.

For the molecule `CCC(=O)Nc1c(C)nn(COc2cccc(F)c2)c1C`, the cytotoxicity at 10 µM amounted to 7.77%.

Regarding `N#CCC(=O)NCc1nnc2n1CCN(Cc1ccsc1)C2`, the cytotoxicity at 10 µM is -131%.

Take `Cc1ccc(-n2nnc(C(=O)NCC3(CO)CC3)c2C2CC2)cc1`: the cytotoxicity at 10 µM is -4.43%.

Regarding `COCCCN1CCC(c2nc3c([nH]2)CC(C)(C)CNC3=O)C1` (stereo unspecified), the cytotoxicity at 10 µM turned out to be 0.0531%.

For the molecule `O[C@@H]1CC(CNCc2cccc(Cl)c2)(COc2cccnc2)C[C@@H]1O` (stereo partly specified), the cytotoxicity at 10 µM was -1.29%.

As to `CN(CC(=O)N1CCOCC(CO)C1)Cc1ccccn1` (stereo unspecified), the cytotoxicity at 10 µM was 0.382%.

Turning to `Cc1cccnc1CN1CCN(C(=O)c2cnn(C(C)C)c2)CC1`, the cytotoxicity at 10 µM was determined as 0.616%.

Consider `COc1cccc(C(=O)NCc2ccccc2S(=O)(=O)N(C)C)c1`, for which the cytotoxicity at 10 µM was -5.52%.

Turning to `O=C1CC2(CCN(Cc3ccsc3)C2)CN1c1ccc2c(c1)OCO2` (stereo unspecified), the cytotoxicity at 10 µM is -75%.

As to `Cc1cc(CNC(=O)c2cc(COc3cncc(Cl)c3)on2)n[nH]1`, the cytotoxicity at 10 µM came to 16.1%.

Take `COCCN1C[C@H]2[C@@H](C1)N(Cc1cnn(C)c1)CC[C@H]2OC`: the cytotoxicity at 10 µM amounted to 8.47%.

In the case of `COc1ccc(Cl)cc1Nc1nc(N)c(C(C)=O)s1`, the cytotoxicity at 10 µM was 2.52%.

For `O=C(NCC(F)(F)F)NC1CCCc2c1cnn2CCO` (stereo unspecified), the cytotoxicity at 10 µM was determined as 4.44%.

`CN(C)C(=O)c1ccc(-c2cccc3c2CCNC3)o1`: the cytotoxicity at 10 µM was -0.537%.

For the molecule `O=C(CC1=CCCCC1)Nc1ccc(CN2C(=O)CCC2=O)cc1`, the cytotoxicity at 10 µM was found to be 0.719%.

With `CN1CCN(Cc2ccccc2CNC(=O)c2ccc(Br)cc2)CC1`, the cytotoxicity at 10 µM was found to be 4.44%.

Take `CCC[C@H]1CN(Cc2cc(C)no2)C[C@@H]1NC(=O)C1(COC)CCC1`: the cytotoxicity at 10 µM turned out to be 3.06%.

In the case of `c1ccc(C2CCCN2Cc2nnnn2C2CC2)cc1` (stereo unspecified), the cytotoxicity at 10 µM was -5.04%.

`CN(Cc1cccc(-n2cccn2)c1)C(=O)c1ccnc(N)c1`: the cytotoxicity at 10 µM is -0.491%.

Take `Cc1cnc(C)c(N2CCN(Cc3ccc(C)c(C)c3)CC2)n1`: the cytotoxicity at 10 µM is 6.68%.

For the molecule `CN(C)CCN(Cc1ccccn1)Cc1ccnn1C1CCCCO1` (stereo unspecified), the cytotoxicity at 10 µM came out at 1.6%.

Consider `c1cncc(-c2noc(CCNc3ncnc4c3CCNCC4)n2)c1`, for which the cytotoxicity at 10 µM turned out to be 3.38%.

`Cc1nn(C)c(C)c1C1CCCN1C(=O)CCCn1cccn1` (stereo unspecified): the cytotoxicity at 10 µM is -0.685%.

Take `COc1ncccc1C(=O)N1CC[C@H]2C[C@H](c3noc(C)n3)O[C@@H]2C1`: the cytotoxicity at 10 µM worked out at 5.31%.

On to `Cc1nc(NCc2ccccn2)c2c(n1)c(C)nn2C`, for which the cytotoxicity at 10 µM is -1.02%.

As for `CN1C(=O)CC2(CCN(S(=O)(=O)C3CC3)CC2)c2ccccc21`, the cytotoxicity at 10 µM is 2.04%.

Take `c1cncc(-c2ccnn2CN2CCOCC2)c1`: the cytotoxicity at 10 µM was found to be 3.44%.

For the molecule `Cc1nccn1CCC1CCN(C(=O)C2CC3(CCNCC3)CN2)CC1` (stereo unspecified), the cytotoxicity at 10 µM is -1.64%.

In the case of `CSc1ccc(-c2nc(CN3C[C@@H](C)NC[C@@H]3C)c(C)o2)cc1`, the cytotoxicity at 10 µM is -3.06%.

With `c1ccc(CCNc2cccc(C3CCCNC3)n2)cc1` (stereo unspecified), the cytotoxicity at 10 µM is -3.18%.

On to `CC(C)N(C)CCCNC(=O)c1cnn(C(C)(C)C)c1C(F)(F)F`, for which the cytotoxicity at 10 µM came to 7.25%.

In the case of `O=C1CC2(CCN(Cc3ccccn3)C2)CN1c1cccnc1` (stereo unspecified), the cytotoxicity at 10 µM was -8.75%.

With `Cn1cccc1C(=O)N1CCc2ncc(Cn3cccn3)n2CC1`, the cytotoxicity at 10 µM is -5.2%.

On to `COCCN1CCC(CNc2nc3ccccc3o2)CC1`, for which the cytotoxicity at 10 µM is -53.6%.

As to `O=S(=O)(c1ccccc1)N1CCOC(Cn2ccnc2)C1` (stereo unspecified), the cytotoxicity at 10 µM stood at 7.77%.

Turning to `Cc1occc1C(=O)N1Cc2nccn2CC(CN2CCOCC2)C1` (stereo unspecified), the cytotoxicity at 10 µM is -117%.

On to `COc1ncnc2c1CCN(Cc1cccs1)CC2`, for which the cytotoxicity at 10 µM turned out to be 8.55%.

For `CCCNS(=O)(=O)c1ccc(C(=O)NC(CC)c2cnn(C)c2)cc1` (stereo unspecified), the cytotoxicity at 10 µM was 6.1%.

For `CC(C)c1ncc2c(n1)CN(Cc1nc(-c3cccnc3)no1)CC2`, the cytotoxicity at 10 µM is -18.7%.

Regarding `CC(=O)N1[C@H](Cn2cncn2)C[C@@H]2CN(Cc3ccncc3)CC[C@@H]21`, the cytotoxicity at 10 µM came out at 2.24%.

With `CCOCCCn1c(NC(=O)c2cc(C)no2)nc2ccccc21`, the cytotoxicity at 10 µM was -5.69%.

Consider `CCC(=O)c1ccc(OCC(=O)NCC2CCCO2)cc1` (stereo unspecified), for which the cytotoxicity at 10 µM was -52.1%.

As for `CNC1CCCN(Cc2noc(C3CC3)n2)C1` (stereo unspecified), the cytotoxicity at 10 µM turned out to be 0.95%.

Turning to `Cc1nc(CN(C)C(=O)Nc2cccc(COC(C)C)c2)no1`, the cytotoxicity at 10 µM is 8.45%.

Consider `Cn1c(C(F)(F)F)nn(CCNC(=O)NCc2ccccc2)c1=O`, for which the cytotoxicity at 10 µM is -27.3%.

Turning to `COCC(=O)N1CCCC(COc2ccccc2C)C1` (stereo unspecified), the cytotoxicity at 10 µM stood at 2.06%.

As for `c1ccc(COC2C[C@@H]3CN(Cc4cncnc4)C[C@@H]3C2)cc1` (stereo partly specified), the cytotoxicity at 10 µM is -40%.

With `CCn1ncnc1C(NC(=O)CC1CCN(C(C)C)CC1)C1CC1` (stereo unspecified), the cytotoxicity at 10 µM turned out to be 8.6%.

Turning to `Cc1cnn(CCNCc2nc(COc3ccc(F)cc3)no2)c1`, the cytotoxicity at 10 µM was -5.61%.

As for `O=C(Nc1cccnc1)[C@H]1CN(Cc2ccccn2)C[C@H]2OCC[C@@H]12`, the cytotoxicity at 10 µM is -107%.

Turning to `O=S(=O)(Nc1cnc(N2CCCC2)nc1)c1ccc(C(F)(F)F)cc1`, the cytotoxicity at 10 µM was 3.15%.

Turning to `Cc1cc(CCC(=O)O)nc(C2CCCN2c2ccnc(C)n2)n1` (stereo unspecified), the cytotoxicity at 10 µM is -8.12%.

As for `CC(C)CN(Cc1nnc(-c2ccco2)o1)CC(C)C`, the cytotoxicity at 10 µM amounted to 0.0773%.

`CC(C)N1CCC(NC(=O)NCc2ccccc2)CC1`: the cytotoxicity at 10 µM is 5.89%.

As to `NC(=O)CN1CCCC1c1csc(Nc2cnccn2)n1` (stereo unspecified), the cytotoxicity at 10 µM was -11.2%.

In the case of `CN(Cc1cnn(C)c1)C(=O)c1ccc(=O)n(Cc2ccccc2)n1`, the cytotoxicity at 10 µM is -134%.

Consider `Cc1cncc(C(=O)N2C[C@@H]3CN(S(C)(=O)=O)CCO[C@@H]3C2)c1`, for which the cytotoxicity at 10 µM is -4.87%.

For the molecule `CCN(CCc1nc2cc(C)ccc2[nH]1)C(=O)[C@@H](N)Cc1c[nH]cn1`, the cytotoxicity at 10 µM was -3.78%.

As to `CN(C)C1CC2(CCN(C(=O)c3csnn3)CC2)c2ccccc21` (stereo unspecified), the cytotoxicity at 10 µM is -138%.

As to `Cc1nc(N)cc(C2CN(C(=O)c3cscn3)CCO2)n1` (stereo unspecified), the cytotoxicity at 10 µM worked out at 7.03%.

Take `COc1ccc(Oc2ccc(C(F)(F)F)cn2)cc1CN1CCCC1`: the cytotoxicity at 10 µM is -5.62%.

For the molecule `COc1ccc(CN(Cc2cnn(C)c2)CC(C)C)cn1`, the cytotoxicity at 10 µM is -18.4%.

In the case of `CCOC(=O)N(C)C1CCN(Cc2cnc3ccccn23)CC1`, the cytotoxicity at 10 µM is 18.1%.

As for `COc1ncnc(N(C)C)c1NC(=O)Cc1c[nH]c2ccc(F)cc12`, the cytotoxicity at 10 µM is -4.2%.

On to `CC(C)c1cc(C2CCCN2C(=O)CN2C(=O)OC(C)(C)C2=O)no1` (stereo unspecified), for which the cytotoxicity at 10 µM was -7.71%.

As to `O=C1NC(c2ccccc2)=N[C@@]12CC[C@@H]1CN(CC3CCOCC3)C[C@@H]12`, the cytotoxicity at 10 µM is 4.01%.

As for `Cc1ccc(CNCc2ccc(N3CCC(CO)CC3)nc2)c(C)c1`, the cytotoxicity at 10 µM was 1.37%.
